One series deals with human recombinant PSMA (Homo sapiens, UniProt Q04609). In words: Fluorescence polarization. It is filed as binding.
In another series the target is human recombinant GCPIII (Homo sapiens, UniProt Q9Y3Q0). Description: Fluorescence polarization. The class given is binding. The note with it: for Kd: KD,GCPIII; for Kd / affinity against GCPIII (in words): off-DNA FP; for fold selectivity (fold higher dissociation constant towards GCPIII): compared to the original HIT3. A general note: Fluorescence polarisation rises when a labelled molecule tumbles more slowly, as on binding a larger partner.

The subject of a further series is HT1080.hPSMA cells. Description: Flow cytometry on HT1080.hPSMA cells. It is filed as cell-based, human. The conditions noted are these: HT1080.hPSMA vs HT1080.wt; fluorescein-labelled compounds 50-250 nM. In a few lines:
(§1)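 Fluorescein-conjugated test compounds were incubated with PSMA-positive cells (HT1080.hPSMA, LNCaP), with PSMA-negative HT1080.wt cells as reference. Cell-bound fluorescence was measured by flow cytometry to assess recognition of PSMA in a native cellular environment.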
For orientation: In flow cytometry, cells or beads pass a laser one at a time.

Another series relates to LNCaP cells. In words: Flow cytometry on LNCaP cells. It is filed as cell-based. The note with it: HT1080.wt as reference. In outline:
as §1

The subject of another series is PSMA. The note with it: read-out: IC50,PSMA; cited from earlier work.
A further series relates to HT1080.hPSMA tumors. Description: Quantitative in vivo biodistribution in tumor-bearing mice. On the set-up: species or system BALB/c nude mice. The conditions noted are these: 2 h after i.v., n = 3.
The conditions of series [1]: in combination with best standard of care; cited from earlier work.

Values joined by “and” are separate entries in the source; they are usually repeats but may differ in a detail not shown here. Equal values may be shown once. A value given as a limit tells only on which side of the number the result lay.

Usually Kd stands for the free concentration of one partner at which half of the binding sites on the other are occupied at equilibrium, for simple one-to-one binding. As a reminder, the IC50 is the concentration that inhibits the measured activity by half.

human recombinant GCPIII, sequence (Q9Y3Q0 whole entry): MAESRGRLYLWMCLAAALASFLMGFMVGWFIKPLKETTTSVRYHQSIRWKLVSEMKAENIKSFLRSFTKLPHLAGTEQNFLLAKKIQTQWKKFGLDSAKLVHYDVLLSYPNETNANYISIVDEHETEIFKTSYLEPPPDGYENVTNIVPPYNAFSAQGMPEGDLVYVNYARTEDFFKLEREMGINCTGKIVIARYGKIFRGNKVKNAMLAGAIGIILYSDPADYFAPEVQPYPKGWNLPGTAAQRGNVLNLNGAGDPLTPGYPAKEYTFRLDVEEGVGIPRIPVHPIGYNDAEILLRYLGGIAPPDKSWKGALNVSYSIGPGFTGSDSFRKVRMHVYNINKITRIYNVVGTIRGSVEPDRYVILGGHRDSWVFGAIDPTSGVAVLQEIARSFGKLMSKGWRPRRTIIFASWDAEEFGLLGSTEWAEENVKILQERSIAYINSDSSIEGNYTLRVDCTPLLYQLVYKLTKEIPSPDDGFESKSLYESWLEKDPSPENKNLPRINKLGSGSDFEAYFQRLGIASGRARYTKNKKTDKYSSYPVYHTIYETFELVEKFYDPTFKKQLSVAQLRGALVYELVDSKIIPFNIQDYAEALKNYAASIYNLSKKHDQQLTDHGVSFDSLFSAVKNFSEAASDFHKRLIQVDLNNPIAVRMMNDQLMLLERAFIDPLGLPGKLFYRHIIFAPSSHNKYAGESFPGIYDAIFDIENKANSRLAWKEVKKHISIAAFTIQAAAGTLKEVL
human recombinant PSMA, sequence (Q04609 whole entry): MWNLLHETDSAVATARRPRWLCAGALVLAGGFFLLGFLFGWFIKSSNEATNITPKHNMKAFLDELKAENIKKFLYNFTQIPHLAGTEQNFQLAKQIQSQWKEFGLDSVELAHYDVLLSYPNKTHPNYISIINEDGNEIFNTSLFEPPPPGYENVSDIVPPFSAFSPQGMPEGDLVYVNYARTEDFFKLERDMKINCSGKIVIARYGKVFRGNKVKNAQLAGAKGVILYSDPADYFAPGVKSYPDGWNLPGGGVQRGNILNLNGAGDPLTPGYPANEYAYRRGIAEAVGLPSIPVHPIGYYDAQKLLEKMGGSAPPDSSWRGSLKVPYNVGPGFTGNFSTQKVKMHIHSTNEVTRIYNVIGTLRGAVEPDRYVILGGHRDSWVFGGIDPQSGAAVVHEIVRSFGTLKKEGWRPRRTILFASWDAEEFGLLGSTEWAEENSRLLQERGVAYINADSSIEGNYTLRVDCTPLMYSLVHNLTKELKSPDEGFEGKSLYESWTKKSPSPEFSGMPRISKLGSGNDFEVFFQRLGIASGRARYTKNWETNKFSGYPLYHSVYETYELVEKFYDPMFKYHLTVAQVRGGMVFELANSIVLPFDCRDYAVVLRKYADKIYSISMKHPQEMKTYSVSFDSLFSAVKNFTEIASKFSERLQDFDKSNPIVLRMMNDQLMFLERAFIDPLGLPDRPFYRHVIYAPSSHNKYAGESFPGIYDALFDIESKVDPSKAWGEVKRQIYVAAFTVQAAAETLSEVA

Take `N#Cc1cccc(C[C@H](NC(=O)c2nn(-c3ccccc3)c(=O)[nH]c2=O)C(=O)N[C@@H](Cc2ccc(CP(=O)(O)O)cc2)C(=O)N[C@@H](CCCCNC(=S)Nc2ccc3c(c2)C(=O)OC32c3ccc(O)cc3Oc3cc(O)ccc32)C(=O)O)c1` [Compound 1]: the equilibrium dissociation constant (Kd) at human recombinant PSMA was found to be 260 ± 5 nM; on human recombinant GCPIII, 600 ± 3 nM.

For the compound `O=C(O)CNC(=O)c1cc(CNC(=O)c2ccc(CNC(=O)[C@H]3C[C@H](NC(=O)CCNS(=O)(=O)c4ccc5ccccc5c4)CN3C(=O)c3nn(-c4ccccc4)c(=O)[nH]c3=O)cc2)cc(OCC(=O)N[C@@H](CCCCNC(=S)Nc2ccc3c(c2)C(=O)OC32c3ccc(O)cc3Oc3cc(O)ccc32)C(=O)O)c1` [Compound 5], the “affinity against GCPIII (in words)” value at human recombinant GCPIII was “no measurable affinity was detected”.

`O=C(CCNS(=O)(=O)c1ccc2ccccc2c1)N[C@H]1C[C@H](C(=O)N[C@@H](CCCCNC(=S)Nc2ccc3c(c2)C(=O)OC32c3ccc(O)cc3Oc3cc(O)ccc32)C(=O)O)N(C(=O)c2nn(-c3ccccc3)c(=O)[nH]c2=O)C1` [Compound 6]: the “affinity against GCPIII (in words)” value on human recombinant GCPIII is reported as “no measurable affinity was detected”.

Turning to `O=C(O)CNC(=O)c1cc(CNC(=O)c2ccc(CNC(=O)[C@H]3C[C@H](NC(=O)CCNS(=O)(=O)c4ccc5ccccc5c4)CN3C(=O)c3nn(-c4ccccc4)c(=O)[nH]c3=O)cc2)cc(OCC(=O)NCCOCCOCCNC(=S)Nc2ccc3c(c2)C(=O)OC32c3ccc(O)cc3Oc3cc(O)ccc32)c1` [Compound 7], at human recombinant GCPIII, the “affinity against GCPIII (in words)” value is “no measurable affinity was detected”.

As for `O=C(CCNS(=O)(=O)c1ccc2ccccc2c1)N[C@H]1C[C@H](C(=O)NCCOCCOCCNC(=S)Nc2ccc3c(c2)C(=O)OC32c3ccc(O)cc3Oc3cc(O)ccc32)N(C(=O)c2nn(-c3ccccc3)c(=O)[nH]c2=O)C1` [Compound 8, (2R,4S) -N-(2-(2-(2-(3-(3',6'-dihydroxy-3-oxo-3H-spiro[isobenzofuran-1,9'-xanthen]-5-yl)thioureido)ethoxy)ethoxy)ethyl)-1-(3,5-dioxo-2-phenyl-2,3,4,5-tetrahydro-1,2,4-triazine-6-carbonyl)-4-(3-(naphthalene-2-sulfonamido)propanamido)pyrrolidine-2-carboxamide], the Kd on human recombinant PSMA was greater than 10000 nM. Further, the “affinity against GCPIII (in words)” value at human recombinant GCPIII is given as “no measurable affinity was detected”.

Turning to `C#CC[C@H](NC(=O)[C@@H]1C[C@@H](C2CCCCC2)CN1C(=O)CSC1CCN(C(=O)CC[C@H](NC(=O)N[C@@H](CCC(=O)O)C(=O)O)C(=O)O)CC1)C(=O)NCCOCCOCCNC(=S)Nc1ccc2c(c1)C(=O)OC21c2ccc(O)cc2Oc2cc(O)ccc21` [Compound 9], the Kd at human recombinant PSMA was 0.9 ± 0.5 nM. For the same compound, the “fold selectivity (fold higher dissociation constant towards GCPIII)” value at human recombinant GCPIII was roughly 40 fold.

For `C#CC[C@@H](NC(=O)[C@@H]1C[C@@H](C2CCCCC2)CN1C(=O)CSC1CCN(C(=O)CC[C@H](NC(=O)N[C@@H](CCC(=O)O)C(=O)O)C(=O)O)CC1)C(=O)NCCOCCOCCNC(=S)Nc1ccc2c(c1)C(=O)OC21c2ccc(O)cc2Oc2cc(O)ccc21` [Compound 10], the dissociation constant Kd at human recombinant PSMA is 1.3 ± 0.7 nM. On human recombinant GCPIII, the “fold selectivity (fold higher dissociation constant towards GCPIII)” value is reported as roughly 40 fold.

With `O=C(O)CC[C@H](NC(=O)N[C@@H](CCC(=O)NCCOCCOCCNC(=S)Nc1ccc2c(c1)C(=O)OC21c2ccc(O)cc2Oc2cc(O)ccc21)C(=O)O)C(=O)O` [Compound 12], the “binding to PSMA on cells, fluorescence shift by flow cytometry” value in the series with HT1080.hPSMA cells and with LNCaP cells was “avidly bound to PSMA” throughout.

Turning to `O=C(CCNS(=O)(=O)c1ccc2ccccc2c1)N[C@H]1C[C@H](C(=O)O)N(C(=O)c2nn(-c3ccccc3)c(=O)[nH]c2=O)C1` [HIT2], the “binding to PSMA on cells, fluorescence shift by flow cytometry” value with HT1080.hPSMA cells is “not able to interact with PSMA on tumor cells”.

Regarding `O=C(O)CC[C@H](NC(=O)N[C@@H](CCC(=O)O)C(=O)O)C(=O)O` [HIT3, (2S,2′S)-2,2′-(carbonyldiimino)dipentanedioic acid, reference compound], the Kd at human recombinant PSMA is 1 nM; on human recombinant GCPIII, 1.2 nM and 1 nM. The IC50 in the series on PSMA is 47 nM.

Consider `O=C([O-])CN1CCN(CC(=O)[O-])CCN(CC(=O)NCC2CCC(C(=O)N[C@@H](Cc3ccc4ccccc4c3)C(=O)NCCCC[C@H](NC(=O)N[C@@H](CCC(=O)O)C(=O)O)C(=O)O)CC2)CCN(CC(=O)[O-])CC1.[177Lu+3]` (stereo partly shown) [Pluvicto™], for which the “Tumor (HT1080.hPSMA) uptake” value with HT1080.hPSMA tumors (18: 1 nmol/mouse, Pluvicto 0.5 nmol/mouse, 1 MBq) is listed as 32.4 %ID/g. Besides, in the series with HT1080.hPSMA tumors, the Kidney uptake was found to be 2.16 %ID/g and the “Tumor-to-organ ratio, Blood (T : B)” value is recorded as 2079. In series [1], the overall response rate is reported as 30% and the overall survival was 15.3 months.
